Active and inactive are the calls of the source. The calls are words filed in the database; no cut-off is given here.
What was measured:
MM1.S [1] = experiment: Upregulation of DOT1L in human MM1.S cells by qRT-PCR analysis; assay type: functional, cell-based
Procedure, shortened: (§1)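 Basal DOT1L transcript in untreated myeloma cell lines measured by qRT-PCR, normalized to ACTB; mean of 3 replicates with SEM.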

KMS-11 = experiment: Upregulation of DOT1L in human KMS-11 cells by qRT-PCR analysis; assay type: functional, cell-based; procedure, shortened: as §1
KMS-12-BM = experiment: Upregulation of DOT1L in human KMS-12-BM cells by qRT-PCR analysis; assay type: functional, cell-based; procedure, shortened: as §1
KMS-12-PE = experiment: Upregulation of DOT1L in human KMS-12-PE cells by qRT-PCR analysis; assay type: functional, cell-based; procedure, shortened: as §1
RPMI-8226 [2] = experiment: Upregulation of AGPAT9 gene in human RPMI-8226 cells at 1 uM for 6 days by; assay type: functional, cell-based; conditions: time 6.0 day
RPMI-8226 [3] = experiment: Upregulation of ALPK1 gene in human RPMI-8226 cells at 1 uM for 6 days by; assay type: functional, cell-based; conditions: time 6.0 day
RPMI-8226 [4] = experiment: Upregulation of BATF3 gene in human RPMI-8226 cells at 1 uM for 6 days by; assay type: functional, cell-based; conditions: time 6.0 day
RPMI-8226 [5] = experiment: Upregulation of CARD6 gene in human RPMI-8226 cells at 1 uM for 6 days by; assay type: functional, cell-based; conditions: time 6.0 day
RPMI-8226 [6] = experiment: Upregulation of CCDC96 gene in human RPMI-8226 cells at 1 uM for 6 days by; assay type: functional, cell-based; conditions: time 6.0 day
RPMI-8226 [7] = experiment: Upregulation of CCL2 gene in human RPMI-8226 cells at 1 uM for 6 days by; assay type: functional, cell-based; conditions: time 6.0 day
RPMI-8226 [8] = experiment: Upregulation of CFH gene in human RPMI-8226 cells at 1 uM for 6 days by; assay type: functional, cell-based; conditions: time 6.0 day
RPMI-8226 [9] = experiment: Upregulation of CHRNA6 gene in human RPMI-8226 cells at 1 uM for 6 days by; assay type: functional, cell-based; conditions: time 6.0 day
Procedure, shortened: (§2)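 Human myeloma lines RPMI-8226 and MM.1S exposed to 1 μM DOT1L inhibitor, or DMSO, for 6 days. Whole-genome expression profiled on gene expression microarray.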

RPMI-8226 [10] = experiment: Upregulation of DDIT4L gene in human RPMI-8226 cells at 1 uM for 6 days by; assay type: functional, cell-based; conditions: time 6.0 day; procedure, shortened: as §2
RPMI-8226 [11] = experiment: Upregulation of ENC1 gene in human RPMI-8226 cells at 1 uM for 6 days by; assay type: functional, cell-based; conditions: time 6.0 day; procedure, shortened: as §2
RPMI-8226 [12] = experiment: Upregulation of IL13RA1 gene in human RPMI-8226 cells at 1 uM for 6 days by; assay type: functional, cell-based; conditions: time 6.0 day
RPMI-8226 [13] = experiment: Upregulation of MILR1 gene in human RPMI-8226 cells at 1 uM for 6 days by; assay type: functional, cell-based; conditions: time 6.0 day
RPMI-8226 [14] = experiment: Upregulation of MME gene in human RPMI-8226 cells at 1 uM for 6 days by; assay type: functional, cell-based; conditions: time 6.0 day
RPMI-8226 [15] = experiment: Upregulation of MS4A4A gene in human RPMI-8226 cells at 1 uM for 6 days by; assay type: functional, cell-based; conditions: time 6.0 day
RPMI-8226 [16] = experiment: Upregulation of PTGER4 gene in human RPMI-8226 cells at 1 uM for 6 days by; assay type: functional, cell-based; conditions: time 6.0 day
RPMI-8226 [17] = experiment: Upregulation of PYCARD gene in human RPMI-8226 cells at 1 uM for 6 days by; assay type: functional, cell-based; conditions: time 6.0 day
RPMI-8226 [18] = experiment: Upregulation of SMIM14 gene in human RPMI-8226 cells at 1 uM for 6 days by; assay type: functional, cell-based; conditions: time 6.0 day
RPMI-8226 [19] = experiment: Upregulation of SORL1 gene in human RPMI-8226 cells at 1 uM for 6 days by; assay type: functional, cell-based; conditions: time 6.0 day
MM1.S [20] = experiment: Upregulation of CCDC74B gene in human MM1.S cells at 1 uM for 6 days by; assay type: functional, cell-based; conditions: time 6.0 day
MM1.S [21] = experiment: Upregulation of CCR2 gene in human MM1.S cells at 1 uM for 6 days by; assay type: functional, cell-based; conditions: time 6.0 day
MM1.S [22] = experiment: Upregulation of CCR5 gene in human MM1.S cells at 1 uM for 6 days by; assay type: functional, cell-based; conditions: time 6.0 day
MM1.S [23] = experiment: Upregulation of CHRNA6 gene in human MM1.S cells at 1 uM for 6 days by; assay type: functional, cell-based; conditions: time 6.0 day
MM1.S [24] = experiment: Upregulation of FZD1 gene in human MM1.S cells at 1 uM for 6 days by; assay type: functional, cell-based; conditions: time 6.0 day; procedure, shortened: as §2
MM1.S [25] = experiment: Upregulation of HLA-DMB gene in human MM1.S cells at 1 uM for 6 days by; assay type: functional, cell-based; conditions: time 6.0 day; procedure, shortened: as §2
MM1.S [26] = experiment: Upregulation of IQCE gene in human MM1.S cells at 1 uM for 6 days by; assay type: functional, cell-based; conditions: time 6.0 day
MM1.S [27] = experiment: Upregulation of MS4A4A gene in human MM1.S cells at 1 uM for 6 days by; assay type: functional, cell-based; conditions: time 6.0 day
MM1.S [28] = experiment: Upregulation of NRIP1 gene in human MM1.S cells at 1 uM for 6 days by; assay type: functional, cell-based; conditions: time 6.0 day
MM1.S [29] = experiment: Upregulation of PPP1R1C gene in human MM1.S cells at 1 uM for 6 days by; assay type: functional, cell-based; conditions: time 6.0 day
MM1.S [30] = experiment: Upregulation of PYCARD gene in human MM1.S cells at 1 uM for 6 days by; assay type: functional, cell-based; conditions: time 6.0 day
MM1.S [31] = experiment: Upregulation of SLC9A9 gene in human MM1.S cells at 1 uM for 6 days by; assay type: functional, cell-based; conditions: time 6.0 day
MM1.S [32] = experiment: Upregulation of SNX10 gene in human MM1.S cells at 1 uM for 6 days by; assay type: functional, cell-based; conditions: time 6.0 day
MM1.S [33] = experiment: Upregulation of TLE1 gene in human MM1.S cells at 1 uM for 6 days by; assay type: functional, cell-based; conditions: time 6.0 day
MM1.S [34] = experiment: Upregulation of TP53I11 gene in human MM1.S cells at 1 uM for 6 days by; assay type: functional, cell-based; conditions: time 6.0 day
MM1.S [35] = experiment: Effect on human MM1.S cells assessed as change in IRF4 mRNA level at 1 uM for 6 days by qRT-PCR analysis; conditions: time 6.0 day
RPMI-8226 [36] = experiment: Antitumor activity against compound pretreated cells human RPMI-8226 cells at 1 uM for 3 days xenografted in SCID mouse assessed as reduction of tumor volume measured upto 36 days; assay type: functional, cell-based; conditions: time 39.0 day
Procedure, shortened: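 Ex vivo pretreatment: RPMI-8226 cells exposed to 1 μM DOT1L inhibitor or DMSO for 3 days. Then 1 × 10^7 cells in 200 μl RPMI-1640 injected subcutaneously into the thighs of 6-week-old C.B-17 SCID mice, with drug-treated cells in the left thigh and DMSO cells in the right. Tumor measured every 3 days by calipers; volume = length × width²/2; n = 5, mean ± SEM.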

MM1.S [37] = experiment: Induction of cell cycle arrest in human MM1.S cells assessed as decrease in accumulation of cells at S phase at 1 uM for 6 days; assay type: functional, cell-based; conditions: time 6.0 day
Procedure, shortened: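 Flow cytometric cell cycle analysis of RPMI-8226 and MM.1S cells treated with 1 μM DOT1L inhibitor or DMSO for 6 days. Sub-G1, G0-G1 and S phase populations scored. Summary is from 3 replications, mean ± SEM.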

RPMI-8226 [38] = experiment: Induction of apoptosis in human RPMI-8226 cells assessed as early apoptotic cells at 1 uM for 6 days by annexin-V based propidium iodide staining based flow cytometric analysis (reference value: 6.19%); assay type: functional; conditions: time 6 day
MM1.S [39] = experiment: Effect on human MM1.S cells assessed as change in PRDM1 mRNA level at 1 uM for 3 days by ChIP-qPCR analysis; assay type: functional, cell-based; conditions: time 3.0 day
Procedure, shortened: (§3)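 ChIP-qPCR for H3K79me2 at IRF4-MYC signaling genes after 1 μM inhibitor or DMSO for 3 days. Signal normalized to input DNA. An intergenic region 28 kb upstream of KLF2 served as negative control. Mean of 3 replications ± SEM.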

MM1.S [40] = experiment: Effect on human MM1.S cells assessed as change in KLF2 mRNA level at 1 uM for 3 days by ChIP-qPCR analysis; assay type: functional, cell-based; conditions: time 3.0 day; procedure, shortened: as §3

CC(C)N(CCCNC(=O)Nc1ccc(C(C)(C)C)cc1)C[C@H]1O[C@@H](n2cc(Br)c3c(N)ncnc32)[C@H](O)[C@@H]1O
Activity (MM1.S [1]): Active
Activity (KMS-11): Active
Activity (KMS-12-BM): Active
Activity (KMS-12-PE): Active
Activity (RPMI-8226 [2]): Active
Activity (RPMI-8226 [3]): Active
Activity (RPMI-8226 [4]): Active
Activity (RPMI-8226 [5]): Active
Activity (RPMI-8226 [6]): Active
Activity (RPMI-8226 [7]): Active
Activity (RPMI-8226 [8]): Active
Activity (RPMI-8226 [9]): Active
Activity (RPMI-8226 [10]): Active
Activity (RPMI-8226 [11]): Active
Activity (RPMI-8226 [12]): Active
Activity (RPMI-8226 [13]): Active
Activity (RPMI-8226 [14]): Active
Activity (RPMI-8226 [15]): Active
Activity (RPMI-8226 [16]): Active
Activity (RPMI-8226 [17]): Active
Activity (RPMI-8226 [18]): Active
Activity (RPMI-8226 [19]): Active
Activity (MM1.S [20]): Active
Activity (MM1.S [21]): Active
Activity (MM1.S [22]): Active
Activity (MM1.S [23]): Active
Activity (MM1.S [24]): Active
Activity (MM1.S [25]): Active
Activity (MM1.S [26]): Active
Activity (MM1.S [27]): Active
Activity (MM1.S [28]): Active
Activity (MM1.S [29]): Active
Activity (MM1.S [30]): Active
Activity (MM1.S [31]): Active
Activity (MM1.S [32]): Active
Activity (MM1.S [33]): Active
Activity (MM1.S [34]): Active
Activity (MM1.S [35]): Active

CC(C)N(C[C@H]1O[C@@H](n2cnc3c(N)ncnc32)[C@H](O)[C@@H]1O)[C@H]1C[C@@H](CCc2nc3cc(C(C)(C)C)ccc3[nH]2)C1 [PINOMETOSTAT]
Activity (RPMI-8226 [36]): Active
Activity (MM1.S [37]): Active
Activity (RPMI-8226 [38]): 22.4%
Activity (MM1.S [39]): Active
Activity (MM1.S [40]): Active

Reference: ChEMBL document CHEMBL5712901, “DOT1L inhibition blocks multiple myeloma cell proliferation by suppressing IRF4-MYC signaling” (2019)
